These results are taken from ChEMBL document CHEMBL1125798, “Synthesis and biological activity of a series of diaryl-substituted alpha-cyano-beta-hydroxypropenamides, a new class of anthelmintic agents” (1991).

Holding throughout (type): functional
For experiment [1], the system named is Heligmosomoides polygyrus. Description: Anthelmintic activity against mice infected with parasite Nematospiroides dubius, at a dose of 62(ppm in feed). In a few lines:
(§1)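 Compound was given in feed ad libitum from 24 h postinfection for 18 days, four mice per group. On day 19, N. dubius were counted in the duodenum and H. nana in the ileum. Result is % reduction of mean worm burden vs untreated control; ≤25% was recorded as 0.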

The test system of experiment [2] is Heligmosomoides polygyrus. In words: Anthelmintic activity against mice, infected with parasite Nematospiroides dubius, at a dose of 31(ppm in feed). In a few lines:
as §1

Experiment [3] relates to Rodentolepis nana. In words: Anthelmintic activity against mice infected with parasite Hymenolepis nana at a dose of 62(ppm in feed). In a few lines:
as §1

In experiment [4] the test system is Rodentolepis nana. In words: The compound was tested for anthelmintic activity against mice, infected with parasite Hymenolepis nana at a dose of 31(ppm in feed). In a few lines:
as §1

Experiment [5] relates to Heligmosomoides polygyrus. Description: Anthelmintic activity against mice, infected with parasite Nematospiroides dubius, at a dose of 125 (ppm in feed). In a few lines:
as §1

In experiment [6] the test system is Heligmosomoides polygyrus. In words: Anthelmintic activity against mice, infected with parasite Nematospiroides dubius, at a dose of 250(ppm in feed). In a few lines: as §1
Experiment [7] relates to Rodentolepis nana. Description: The compound was tested for anthelmintic activity against mice, infected with parasite Hymenolepis nana at a dose of 250(ppm in feed). In a few lines:
as §1

For experiment [8], the system named is Rodentolepis nana. Description: Anthelmintic activity against mice infected with parasite Hymenolepis nana at a dose of 125 ppm (in feed). In a few lines:
as §1

The test system of experiment [9] is Ovis aries. Description: Anthelmintic activity against sheep, infected with Ostertagia circumcincta, at a dose of 30 mg/kg. In a few lines:
(§2)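 Merino ewes and wethers (12-15 months, 25-35 kg) received L3 intraruminally on day 0. Susceptible strains: H. contortus 6000, O. circumcincta 8000, T. colubriformis 8000. Benzimidazole-resistant strains: 8000, 9000, 9000. Animals were allocated by day-27 fecal egg count (n = 4-7) and given a single intraruminal dose in 0.5% carboxymethylcellulose saline. Adult worms in abomasum and small intestine were counted on day 35. Result is mean % reduction vs untreated controls.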

Experiment [10] has as its system Ovis aries. In words: Anthelmintic activity against sheep, infected with Trichostrongylus colubriformis, at a dose of 30 mg/kg. In a few lines: as §2
Experiment [11] concerns Ovis aries. Description: Anthelmintic activity against sheep, infected with Haemonchus contortus, at a dose of 30 mg/kg. In a few lines:
as §2

The subject of experiment [12] is Ascaris suum. Description: Effect on incorporation of [32Pi] by isolated Ascaris suum mitochondria at a concentration of 50 uM. In a few lines:
(§3)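 Body-wall muscle mitochondria from adult A. suum (4-5 mg protein) were preincubated for 5 min at 30 °C, pH 7.4, with inhibitor in 170 mM mannitol, 50 mM sucrose, 10 mM 32Pi-phosphate, 1 mM MgCl2, 0.4 mM ADP and 0.1 unit hexokinase. Reaction was started with 10 mM malate and stopped after 15 min with perchloric acid. 32P-organic phosphate and succinate were measured in extracts; duplicate runs.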

For experiment [13], the system named is Ascaris suum. Description: Effect on incorporation of [32Pi] by isolated Ascaris suum mitochondria at a concentration of 10 uM. In a few lines:
as §3

Experiment [14] has as its system Ascaris suum. Description: Effect on succinate formation by isolated Ascaris suum mitochondria at a concentration of 3 uM. In a few lines: as §3
For experiment [15], the system named is Ascaris suum. In words: Effect on incorporation of [32Pi] by isolated Ascaris suum mitochondria at a concentration of 25 uM. In a few lines: as §3
The subject of experiment [16] is Ascaris suum. Description: Effect on succinate formation by isolated Ascaris suum mitochondria at a concentration of 0 uM. In a few lines: as §3
The test system of experiment [17] is Ovis aries. In words: Anthelmintic activity against sheep, infected with Ostertagia circumcincta, at a dose of 20 mg/kg. In a few lines:
as §2

Experiment [18] concerns Ascaris suum. Description: Effect on succinate formation by isolated Ascaris suum mitochondria at a concentration of 50 uM. In a few lines:
as §3

For experiment [19], the system named is Ascaris suum. Description: Effect on incorporation of [32Pi] by isolated Ascaris suum mitochondria at a concentration of 0 uM. In a few lines:
as §3

In experiment [20] the test system is Ascaris suum. Description: Effect on succinate formation by isolated Ascaris suum mitochondria at a concentration of 25 uM. In a few lines: as §3
For experiment [21], the system named is Ovis aries. Description: Anthelmintic activity against sheep, infected with Trichostrongylus colubriformis, at a dose of 20 mg/kg. In a few lines: as §2
The test system of experiment [22] is Ovis aries. Description: Anthelmintic activity against sheep, infected with Haemonchus contortus, at a dose of 20 mg/kg. In a few lines: as §2
Experiment [23] concerns Ascaris suum. Description: Effect on incorporation of [32Pi] by isolated Ascaris suum mitochondria at a concentration of 3 uM. In a few lines: as §3
The subject of experiment [24] is Ascaris suum. In words: Effect on succinate formation by isolated Ascaris suum mitochondria at a concentration of 10 uM. In a few lines: as §3
For experiment [25], the system named is Rodentolepis nana. Description: The compound was tested for anthelmintic activity against mice, infected with parasite Hymenolepis nana at a dose of 1000(ppm in feed). In a few lines: as §1
Experiment [26] relates to Heligmosomoides polygyrus. Description: Anthelmintic activity against mice, infected with parasite Nematospiroides dubius, at a dose of 1000(ppm in feed). In a few lines:
as §1

In experiment [27] the test system is Heligmosomoides polygyrus. Description: Anthelmintic activity against mice, infected with parasite Nematospiroides dubius, at a dose of 250 pm in feed). In a few lines: as §1
Experiment [28] deals with Heligmosomoides polygyrus. Description: Anthelmintic activity against mice, infected with parasite Nematospiroides dubius, at a dose of 125 ppm in feed. In a few lines:
as §1

The test system of experiment [29] is Rodentolepis nana. Description: The compound was tested for anthelmintic activity against mice, infected with parasite Hymenolepis nana at a dose of 31 p.p.m. in feed. In a few lines:
as §1

Experiment [30] relates to Rodentolepis nana. In words: The compound was tested for anthelmintic activity against mice, infected with parasite Hymenolepis nana at a dose of 125 p.p.m. in feed. In a few lines:
as §1

Experiment [31] deals with Heligmosomoides polygyrus. In words: Anthelmintic activity against mice, infected with parasite Nematospiroides dubius, at a dose of 31 p.p.m. in feed. In a few lines: as §1
The subject of experiment [32] is Rodentolepis nana. Description: The compound was tested for anthelmintic activity against mice, infected with parasite Hymenolepis nana at a dose of 500(ppm in feed). In a few lines:
as §1

Experiment [33] relates to Heligmosomoides polygyrus. In words: Anthelmintic activity against mice, infected with parasite Nematospiroides dubius, at a dose of 500(ppm in feed). In a few lines: as §1
Experiment [34] relates to Rodentolepis nana. Description: The compound was tested for anthelmintic activity against mice, infected with parasite Hymenolepis nana at a dose of 62(ppm in feed). In a few lines: as §1
Experiment [35] relates to Heligmosomoides polygyrus. In words: Anthelmintic activity against mice, infected with parasite Nematospiroides dubius, at a dose of 125(ppm in feed). In a few lines:
as §1

Experiment [36] has as its system Rodentolepis nana. In words: The compound was tested for anthelmintic activity against mice, infected with parasite Hymenolepis nana at a dose of 125(ppm in feed). In a few lines:
as §1

For experiment [37], the system named is Heligmosomoides polygyrus. In words: Anthelmintic activity against mice, infected with parasite Nematospiroides dubius, at a dose of 62(ppm in feed). In a few lines: as §1
Experiment [38] deals with Heligmosomoides polygyrus. Description: Anthelmintic activity against mice, infected with parasite Nematospiroides dubius, at a dose of 875(ppm in feed). In a few lines: as §1
Experiment [39] relates to Rodentolepis nana. In words: The compound was tested for anthelmintic activity against mice, infected with parasite Hymenolepis nana at a dose of 875(ppm in feed). In a few lines: as §1

For the molecule `N#C/C(C(=O)Nc1ccc(OC(F)(F)F)cc1)=C(/O)c1ccc(OC(F)(F)F)cc1`, the Reduction in experiment [1] was determined as 100%; in experiment [2], 39%; in experiment [3], 56%; in [4] it was 0%.

On to `N#C/C(C(=O)Nc1ccc(Sc2ccc(Cl)cc2)cc1)=C(/O)c1ccc(C(F)(F)F)cc1`, for which the Reduction in experiment [5] stood at 0%; in experiment [6], 94%; in experiment [7], 33%; in [8], 0%.

On to `N#C/C(C(=O)Nc1ccc(C(F)(F)F)cc1)=C(/O)Cc1ccc(C(F)(F)F)cc1`, for which the Reduction amounted to 35% in experiment [5]; 90% in experiment [6]; 0% in [9]; 0% in [7]; 0% in [10]; 78% in experiment [11]. Also, the Reduction in [8] worked out at 0%.

Turning to `N#C/C(C(=O)Nc1ccc(C(F)(F)F)cc1)=C(/O)c1ccc(C(F)(F)F)cc1`, the Reduction came out at 100% in [1]; 76% in experiment [2]; 0% in experiment [9]; 66% in experiment [17]; 0% in experiment [3]; 0% in experiment [10]. In addition, the Reduction in experiment [11] stood at 100%; in [21], 0%; in [22] it was 100%; in experiment [4], 0%. In addition, the EC in [12] is given as 0.05 uM 15min-1 mg-1; in experiment [13] it was 0.28 uM 15min-1 mg-1; in [14], 0.63 uM 15min-1 mg-1; in [15], 0.15 uM 15min-1 mg-1; in experiment [16], 0.48 uM 15min-1 mg-1; in [18], 1.17 uM 15min-1 mg-1. In addition, the EC in experiment [19] was determined as 0.39 uM 15min-1 mg-1; in [20], 0.86 uM 15min-1 mg-1; in experiment [23], 0.35 uM 15min-1 mg-1; in experiment [24], 0.75 uM 15min-1 mg-1.

For `N#C/C(C(=O)Nc1ccccc1)=C(/O)c1ccccc1`, the Reduction in experiment [25] and in experiment [26] was 0% throughout.

For `N#C/C(C(=O)Nc1ccc([N+](=O)[O-])cc1)=C(/O)c1ccc(C(F)(F)F)cc1`, the Reduction in experiment [27] is 100%; in [5], 50%; in experiment [7], 100%; in experiment [8], 0%.

For the molecule `COC(=O)Nc1nc2cc([S+]([O-])c3ccccc3)ccc2[nH]1` (stereo not drawn) [OXFENDAZOLE], the Reduction in [28] is reported as 100%; in [29], 0%; in [30], 100%; in experiment [31], 100%.

In the case of `N#C/C(C(=O)Nc1ccc(Oc2ccc(Cl)cc2)c(Cl)c1)=C(/O)c1ccc(C(F)(F)F)cc1`, the Reduction is given as 0% in experiment [5]; 0% in [9]; 83% in [32]; 0% in experiment [10]; 0% in experiment [11]; 0% in [8]. The molecule also came in with a Reduction in [33] of 100%.

Turning to `N#C/C(C(=O)Nc1ccccc1)=C(/O)c1ccc(C(F)(F)F)cc1`, the Reduction in experiment [32] came to 100%; in experiment [33] it was 32%.

Turning to `N#C/C(C(=O)c1ccc(C(F)(F)F)cc1)=C(/S)Nc1ccc(C(F)(F)F)cc1`, the Reduction in [5] is given as 0%; in experiment [6] it was 100%; in experiment [7], 90%; in experiment [8] it was 0%.

As for `N#C/C(C(=O)Nc1ccc(C(F)(F)F)cc1)=C(/O)c1ccc(Br)cc1`, the Reduction was determined as 92% in [34], 99% in [35], 100% in experiment [36] and 45% in experiment [37].

For `N#C/C(C(=O)Nc1ccc(C(F)(F)F)cc1)=C(/O)c1ccccc1`, the Reduction in [38] and in experiment [39] was 0% each time.

Regarding `N#C/C(C(=O)Nc1ccc(F)cc1)=C(/O)c1ccc(C(F)(F)F)cc1`, the Reduction in experiment [5] turned out to be 100%; in experiment [3], 0%; in [37], 0%; in experiment [8], 0%.
